Measured values reported in ChEMBL document CHEMBL4673214, “Synthesis and antibacterial bioactivities of cationic deacetyl linezolid amphiphiles” (Eur J Med Chem, 2018).
Values after ≈ are worked out from the molar mass of the structure shown. Active and inactive are the calls of the source. The calls are words filed in the database; no cut-off is given here.

Legend:
[1] = tested on: Klebsiella pneumoniae; experiment: Antibacterial activity against carbapenem-resistant Klebsiella pneumoniae clinical isolate 2 assessed as reduction in bacterial growth incubated for 16 to 20 hrs by CLSI-based broth microdilution method; assay type: functional; conditions: time 16-20 hrs
Outline: (§1)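 Clinical isolates tested by broth microdilution in cation-adjusted Mueller-Hinton broth. Cultures grown 4-6 h (~10^8 CFU/mL) were diluted to ~10^6 CFU/mL and mixed 1:1 with compound serial dilutions made from 256 down to 0.5 µg/mL (pre-mixing). Plates held at 37 °C for 16-20 h, then read for growth. Each concentration run in duplicate, whole experiment at least twice.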

[2] = tested on: Enterobacteriaceae; experiment: Antibacterial activity against NDM1 producing carbapenem-resistant Enterobacteriaceae clinical isolate 5 assessed as reduction in bacterial growth incubated for 16 to 20 hrs by CLSI-based broth microdilution method; assay type: functional; conditions: time 16-20 hrs; outline: as §1
[3] = tested on: Cell membrane; experiment: Induction of outer membrane permeabilization in Escherichia coli ATCC 25922 at 20 ug/ml measured for 12 mins by NPN dye based fluorescence assay; conditions: dose 20.0 µg/ml
Outline: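 Mid-log E. coli in HEPES/glucose/KCl at ~10^8 CFU/mL was preincubated 40 min with N-phenylnaphthylamine (10 µM stock). Fluorescence (ex 350/em 420 nm) was read for an 8 min baseline, then every 2 min for 12 min after compound at 20 µg/mL final. Water served as control.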

[4] = tested on: Enterobacteriaceae; experiment: Antibacterial activity against NDM1 producing carbapenem-resistant Enterobacteriaceae clinical isolate 7 assessed as reduction in bacterial growth incubated for 16 to 20 hrs by CLSI-based broth microdilution method; assay type: functional; conditions: time 16-20 hrs; outline: as §1
[5] = tested on: Cell membrane; experiment: Induction of cytoplasmic membrane depolarization in Escherichia coli ATCC 25922 at 20 ug/ml measured for 12 mins by DiSC35 dye-based fluorescence assay; assay type: subcellular; conditions: dose 20.0 µg/ml
Outline: (§2)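 Mid-log bacteria were washed and resuspended at ~10^8 CFU/mL: S. aureus in PBS, E. coli in 5 mM HEPES/5 mM glucose/100 mM KCl (1:1:1). Cells were loaded with diSC35 (10 µM stock) for 30 min (S. aureus) or 40 min (E. coli, plus EDTA). Fluorescence (ex 622/em 670 nm) was read for an 8 min baseline, then every 2 min for 12 min after compound at 20 µg/mL final. Water served as control.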

[6] = tested on: Klebsiella pneumoniae; experiment: Antibacterial activity against carbapenem-resistant Klebsiella pneumoniae clinical isolate 8 assessed as reduction in bacterial growth incubated for 16 to 20 hrs by CLSI-based broth microdilution method; assay type: functional; conditions: time 16-20 hrs; outline: as §1
[7] = tested on: Klebsiella pneumoniae; experiment: Antibacterial activity against carbapenem-resistant Klebsiella pneumoniae clinical isolate 7 assessed as reduction in bacterial growth incubated for 16 to 20 hrs by CLSI-based broth microdilution method; assay type: functional; conditions: time 16-20 hrs; outline: as §1
[8] = tested on: Enterobacteriaceae; experiment: Antibacterial activity against NDM1 producing carbapenem-resistant Enterobacteriaceae clinical isolate 2 assessed as reduction in bacterial growth incubated for 16 to 20 hrs by CLSI-based broth microdilution method; assay type: functional; conditions: time 16-20 hrs; outline: as §1
[9] = tested on: Enterobacteriaceae; experiment: Antibacterial activity against NDM1 producing carbapenem-resistant Enterobacteriaceae clinical isolate 9 assessed as reduction in bacterial growth incubated for 16 to 20 hrs by CLSI-based broth microdilution method; assay type: functional; conditions: time 16-20 hrs; outline: as §1
[10] = tested on: Klebsiella pneumoniae; experiment: Antibacterial activity against carbapenem-resistant Klebsiella pneumoniae clinical isolate 10 assessed as reduction in bacterial growth incubated for 16 to 20 hrs by CLSI-based broth microdilution method; assay type: functional; conditions: time 16-20 hrs; outline: as §1
[11] = tested on: Cell membrane; experiment: Induction of inner membrane permeabilization in Staphylococcus aureus ATCC 29213 at 20 ug/ml measured for 12 mins by propidium iodide staining based fluorescence microscopic analysis; conditions: dose 20.0 µg/ml
Outline: (§3)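 Mid-log bacteria were washed and resuspended at ~10^8 CFU/mL and preincubated with propidium iodide (10 µM stock) for 30 min (S. aureus) or 40 min (E. coli). Fluorescence (ex 535/em 617 nm) was read on a plate for an 8 min baseline, then every 2 min for 12 min after compound at 20 µg/mL final. Water served as control.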

[12] = tested on: Escherichia coli; experiment: Antibacterial activity against Escherichia coli ATCC 25922 assessed as reduction in bacterial growth incubated 16 to 20 hrs by CLSI-based broth microdilution method; assay type: functional; conditions: time 16-20 hrs
Outline: (§4)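 Broth microdilution following CLSI, in cation-adjusted Mueller-Hinton broth. Inoculum from a 4-6 h culture (~10^8 CFU/mL), diluted to ~10^6 CFU/mL. Water stocks were serially diluted in MHB (256 to 0.5 µg/mL) and mixed 1:1 with the inoculum. Plates ran 16-20 h at 37 °C. MIC was read visually. Each concentration was tested in duplicate, and the experiment was repeated at least twice.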

[13] = tested on: Staphylococcus aureus; experiment: Bactericidal activity against early exponential phase of Staphylococcus aureus ATCC 29213 at 4X MIC measured after 6 hrs by time-kill kinetic assay; assay type: functional, organism-based
Outline: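 S. aureus ATCC 29213 overnight culture diluted 1:10,000 in MHB and shaken at 225 rpm, 37 °C for 2 h to early exponential phase. Exposed to compound at 4× MIC in tubes, 37 °C, 225 rpm. Samples spun down, resuspended in PBS, plated as ten-fold dilutions on MHA overnight at 37 °C, and CFU/mL counted. Biological replicates.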

[14] = tested on: Enterococcus faecalis; experiment: Antibacterial activity against Enterococcus faecalis ATCC 29212 assessed as reduction in bacterial growth incubated 16 to 20 hrs by CLSI-based broth microdilution method; assay type: functional; conditions: time 16-20 hrs; outline: as §4
[15] = tested on: Enterobacteriaceae; experiment: Antibacterial activity against NDM1 producing carbapenem-resistant Enterobacteriaceae clinical isolate 10 assessed as reduction in bacterial growth incubated for 16 to 20 hrs by CLSI-based broth microdilution method; assay type: functional; conditions: time 16-20 hrs; outline: as §1
[16] = tested on: Enterobacteriaceae; experiment: Antibacterial activity against NDM1 producing carbapenem-resistant Enterobacteriaceae clinical isolate 4 assessed as reduction in bacterial growth incubated for 16 to 20 hrs by CLSI-based broth microdilution method; assay type: functional; conditions: time 16-20 hrs; outline: as §1
[17] = tested on: Klebsiella pneumoniae; experiment: Antibacterial activity against carbapenem-resistant Klebsiella pneumoniae clinical isolate 5 assessed as reduction in bacterial growth incubated for 16 to 20 hrs by CLSI-based broth microdilution method; assay type: functional; conditions: time 16-20 hrs; outline: as §1
[18] = tested on: Enterobacteriaceae; experiment: Antibacterial activity against NDM1 producing carbapenem-resistant Enterobacteriaceae clinical isolate 3 assessed as reduction in bacterial growth incubated for 16 to 20 hrs by CLSI-based broth microdilution method; assay type: functional; conditions: time 16-20 hrs; outline: as §1
[19] = tested on: Klebsiella pneumoniae; experiment: Antibacterial activity against carbapenem-resistant Klebsiella pneumoniae clinical isolate 9 assessed as reduction in bacterial growth incubated for 16 to 20 hrs by CLSI-based broth microdilution method; assay type: functional; conditions: time 16-20 hrs; outline: as §1
[20] = tested on: Enterobacteriaceae; experiment: Antibacterial activity against NDM1 producing carbapenem-resistant Enterobacteriaceae clinical isolate 6 assessed as reduction in bacterial growth incubated for 16 to 20 hrs by CLSI-based broth microdilution method; assay type: functional; conditions: time 16-20 hrs; outline: as §1
[21] = tested on: Salmonella enterica; experiment: Antibacterial activity against Salmonella enterica ATCC 8387 assessed as reduction in bacterial growth incubated for 16 to 20 hrs by CLSI-based broth microdilution method; assay type: functional; conditions: time 16-20 hrs; outline: as §4
[22] = tested on: Klebsiella pneumoniae; experiment: Antibacterial activity against carbapenem-resistant Klebsiella pneumoniae clinical isolate 3 assessed as reduction in bacterial growth incubated for 16 to 20 hrs by CLSI-based broth microdilution method; assay type: functional; conditions: time 16-20 hrs; outline: as §1
[23] = tested on: Cell membrane; experiment: Induction of inner membrane permeabilization in Escherichia coli ATCC 25922 at 20 ug/ml measured for 12 mins by propidium iodide staining based fluorescence microscopic analysis; conditions: dose 20.0 µg/ml; outline: as §3
[24] = tested on: Enterobacteriaceae; experiment: Antibacterial activity against NDM1 producing carbapenem-resistant Enterobacteriaceae clinical isolate 8 assessed as reduction in bacterial growth incubated for 16 to 20 hrs by CLSI-based broth microdilution method; assay type: functional; conditions: time 16-20 hrs; outline: as §1
[25] = tested on: Klebsiella pneumoniae; experiment: Antibacterial activity against carbapenem-resistant Klebsiella pneumoniae clinical isolate 1 assessed as reduction in bacterial growth incubated for 16 to 20 hrs by CLSI-based broth microdilution method; assay type: functional; conditions: time 16-20 hrs; outline: as §1
[26] = tested on: Klebsiella pneumoniae; experiment: Antibacterial activity against carbapenem-resistant Klebsiella pneumoniae clinical isolate 6 assessed as reduction in bacterial growth incubated for 16 to 20 hrs by CLSI-based broth microdilution method; assay type: functional; conditions: time 16-20 hrs; outline: as §1
[27] = tested on: Klebsiella pneumoniae; experiment: Antibacterial activity against carbapenem-resistant Klebsiella pneumoniae clinical isolate 4 assessed as reduction in bacterial growth incubated for 16 to 20 hrs by CLSI-based broth microdilution method; assay type: functional; conditions: time 16-20 hrs; outline: as §1
[28] = tested on: Enterobacteriaceae; experiment: Antibacterial activity against NDM1 producing carbapenem-resistant Enterobacteriaceae clinical isolate 1 assessed as reduction in bacterial growth incubated for 16 to 20 hrs by CLSI-based broth microdilution method; assay type: functional; conditions: time 16-20 hrs; outline: as §1
[29] = tested on: Cell membrane; experiment: Induction of cytoplasmic membrane depolarization in Staphylococcus aureus ATCC 29213 at 20 ug/ml measured for 12 mins by DiSC35 dye-based fluorescence assay; assay type: subcellular; conditions: dose 20.0 µg/ml; outline: as §2

CN[C@H](CC(C)C)C(=O)N[C@H]1C(=O)N[C@@H](CC(N)=O)C(=O)N[C@H]2C(=O)N[C@H]3C(=O)N[C@H](C(=O)N[C@H](C(=O)O)c4cc(O)cc(O)c4-c4cc3ccc4O)[C@H](O)c3ccc(c(Cl)c3)Oc3cc2cc(c3O[C@@H]2O[C@H](CO)[C@@H](O)[C@H](O)[C@H]2O[C@H]2C[C@](C)(N)[C@H](O)[C@H](C)O2)Oc2ccc(cc2Cl)[C@H]1O [VANCOMYCIN]
MIC [1]: > 64 µg/mL
MIC [2]: 64 µg/mL (≈ 44.2 µM)
Activity [3]: inactive
MIC [4]: 64 µg/mL (≈ 44.2 µM)
Activity [5]: inactive
MIC [6]: > 64 µg/mL
MIC [7]: > 64 µg/mL
MIC [8]: > 64 µg/mL
MIC [9]: 64 µg/mL (≈ 44.2 µM)
MIC [10]: > 64 µg/mL
Activity [11]: inactive
MIC [12]: 64 µg/mL (≈ 44.2 µM)
Activity [13]: inactive
MIC [14]: 2 µg/mL (≈ 1.38 µM)
MIC [15]: > 64 µg/mL
MIC [16]: > 64 µg/mL
MIC [17]: 64 µg/mL (≈ 44.2 µM)
MIC [18]: > 64 µg/mL
MIC [19]: 64 µg/mL (≈ 44.2 µM)
MIC [20]: 64 µg/mL (≈ 44.2 µM)
MIC [21]: 32 µg/mL (≈ 22.1 µM)
MIC [22]: > 64 µg/mL
Activity [23]: inactive
MIC [24]: 64 µg/mL (≈ 44.2 µM)
MIC [25]: > 64 µg/mL
MIC [26]: > 64 µg/mL
MIC [27]: 64 µg/mL (≈ 44.2 µM)
MIC [28]: > 64 µg/mL
Activity [29]: inactive
